ChEMBL document CHEMBL5257161, “Mycobacterium tuberculosis CitA activity is modulated by cysteine oxidation and pyruvate binding” (RSC Med Chem, 2023)

Target: T1, Putative citrate synthase 2 (Mycobacterium tuberculosis, UniProt P9WPD3)
T1 sequence (P9WPD3 whole entry): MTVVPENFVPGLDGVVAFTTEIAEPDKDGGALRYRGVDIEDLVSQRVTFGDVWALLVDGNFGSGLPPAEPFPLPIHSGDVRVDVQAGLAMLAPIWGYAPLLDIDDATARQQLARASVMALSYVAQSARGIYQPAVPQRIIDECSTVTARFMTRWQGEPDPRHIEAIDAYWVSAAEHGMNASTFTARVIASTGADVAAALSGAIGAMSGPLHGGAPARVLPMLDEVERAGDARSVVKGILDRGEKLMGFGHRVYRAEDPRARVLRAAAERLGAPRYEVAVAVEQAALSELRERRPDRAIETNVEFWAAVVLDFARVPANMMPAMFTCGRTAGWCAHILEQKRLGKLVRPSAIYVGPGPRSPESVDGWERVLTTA
Assay: Inhibition of Mycobacterium tuberculosis CitA expressed in Escherichia coli cell by UV spectrophotometric based analysis
In short: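 Michael acceptor compounds were added directly to the DTNB/OAA/AcCoA reaction with 10 nM CitA in 50 mM Tris pH 8.0 at 25 °C, read at 412 nm. The screen used 20 μM compound. Dose–response data were fitted to the Hill equation for apparent IC50. A control measured how fast the compounds react with reaction components.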

`C=C1C(=O)OC2(C(=O)Nc3ccccc32)C1c1ccccc1` (configuration not stated) was tested, and the IC50 was 10.9 µM.
Compound `C=C1CC2(OC1=O)C(=O)Nc1ccc(I)cc12` (configuration not stated) has an IC50 of 6.6 µM.
